Experimental data as given in ChEMBL document CHEMBL4842320, “Cryptic Biosynthesis of the Berkeleypenostatins from Coculture of Extremophilic Penicillium sp” (J Nat Prod, 2021).
Converted amounts (≈) assume the structure as drawn. The source made the active and inactive calls. The calls are words filed in the database; no cut-off is given here.

Key:
Staphylococcus aureus [1] = assay: Antibacterial activity against wild-type Staphylococcus aureus assessed as minimum inhibitory concentration by alamar blue dye based broth microdilution method; type: functional
Bacillus anthracis = assay: Antibacterial activity against Bacillus anthracis assessed as minimum inhibitory concentration by alamar blue dye based broth microdilution method; type: functional
Staphylococcus aureus [2] = assay: Antibacterial activity against multidrug resistant strains of Staphylococcus aureus assessed as minimum inhibitory concentration by alamar blue dye based broth microdilution method; type: functional
HPAF-II [3] = assay: Cytotoxicity against human HPAF-II cells assessed as reduction in cell viability at upto 50 uM by MTT assay; type: functional, cell-based; details: dose microM <=50
In short: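 Vybrant MTT proliferation assay on HPAF-II cells harvested with 0.25% trypsin/0.53 mM EDTA, with viability checked after harvest. Compounds were tested up to 50 μM.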

HPAF-II [4] = assay: Antiinvasive activity against human HPAF-II cells assessed as reduction in cell invasion at 1.25 uM measured upto 24 hrs by CMFDA dye staining based fluorescence assay; type: functional; details: time hrs <=24
In short: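 Matrigel-coated invasion inserts with 8 μm pores. HPAF-II cells were harvested, resuspended in serum-free DMEM and labelled with CellTracker CMFDA. Compound was diluted in serum-free DMEM to a final 1.25 μM. Run in triplicate, with untreated cells as control and NNGH as positive control.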

HPAF-II [5] = assay: Inhibition of cell migration in human HPAF-II cells at 1.25 uM measured upto 24 hrs by CMFDA dye staining based fluorescence assay; type: functional; details: time hrs <=24
In short: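 Fluoroblok 96-well insert migration kinetics. HPAF-II cells were harvested at ~80% confluency, resuspended at 5 ×10^5 cells/mL in serum-free DMEM and stained with CellTracker CMFDA. Compound was present at a final 1.25 μM over 24 h. Run in triplicate, with untreated cells as control and NNGH as positive control.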

[6] = test system: Panel NCI-60 (60 carcinoma cell lines); assay: Anticancer activity against human Panel NCI-60 (60 carcinoma cell lines) assessed as total growth inhibition at 1 to 10 uM measured after 48 hrs by SRB assay; type: functional, cell-based; details: dose 1-10 µM
In short: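 NCI Developmental Therapeutics Program 60-human-tumour-cell-line five-dose screen, with total growth inhibition (TGI) as the end-point.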

Stromelysin-1 = Stromelysin-1 (Homo sapiens, UniProt P08254); assay: Inhibition of MMP-3 (unknown origin)
In short: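 MMP-3 inhibition measured with a commercial MMP-3 drug discovery kit.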

Stromelysin-1, sequence (P08254 whole entry): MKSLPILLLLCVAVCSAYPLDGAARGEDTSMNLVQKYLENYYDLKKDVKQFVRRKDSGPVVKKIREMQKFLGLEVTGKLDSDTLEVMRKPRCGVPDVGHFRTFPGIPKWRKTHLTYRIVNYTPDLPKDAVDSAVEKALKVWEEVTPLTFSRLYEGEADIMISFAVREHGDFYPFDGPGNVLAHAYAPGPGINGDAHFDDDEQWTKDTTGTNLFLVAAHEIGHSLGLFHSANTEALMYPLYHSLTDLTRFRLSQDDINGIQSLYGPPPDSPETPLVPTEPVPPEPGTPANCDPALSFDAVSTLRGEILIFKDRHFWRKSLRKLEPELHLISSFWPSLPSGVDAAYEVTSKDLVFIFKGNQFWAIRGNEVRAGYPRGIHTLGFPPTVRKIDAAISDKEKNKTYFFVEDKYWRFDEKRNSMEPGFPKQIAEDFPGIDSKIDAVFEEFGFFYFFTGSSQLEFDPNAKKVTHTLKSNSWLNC

SMILES	MIC (Staphylococcus aureus [1]) [µg/mL]	MIC (Bacillus anthracis) [µg/mL]	MIC (Staphylococcus aureus [2]) [µg/mL]	Activity (HPAF-II [3])	Activity (HPAF-II [4])	inhibition at 1.25 µM (HPAF-II [5]) [%]	Activity [6]	IC50 (Stromelysin-1) [µM]
CCCCCCC/C=C/[C@@H]1O[C@@]2(O)C(=O)C=C3C[C@@H](O[C@@H]4O[C@H](CO)[C@@H](O)[C@H](O)[C@H]4O)C[C@H]3[C@@H]2C=C1C	17 (≈ 32.5 µM)	17 (≈ 32.5 µM)	17 (≈ 32.5 µM)	–	–	–	–	–
O=C(O)c1cn(C2CC2)c2cc(N3CCNCC3)c(F)cc2c1=O [CIPROFLOXACIN]	–	0.064 (≈ 0.193 µM)	–	–	–	–	–	–
CCCCCCC/C=C/[C@@H]1O[C@]23C(=O)C[C@@]4(C[C@H](O[C@@H]5O[C@H](CO)[C@@H](O)[C@H](O)[C@H]5O)C[C@H]4[C@@H]2C=C1C)OC3=O	–	–	–	inactive	inactive	30	inactive	–
CCCCCCC/C=C/[C@@H]1O[C@@]2(O)C(=O)C=C3C[C@H](O[C@@H]4O[C@H](CO)[C@@H](O)[C@H](O)[C@H]4O)C[C@H]3[C@@H]2C=C1C	4 (≈ 7.65 µM)	4 (≈ 7.65 µM)	4 (≈ 7.65 µM)	inactive	inactive	30	Active	50
